Holding throughout (assay type): functional
Assay [1] has as its system HL-60(TB). As to the kind of experiment: Growth inhibition of human HL-60(TB) cells at 10 uM after 48 hrs by SRB assay relative to control. To be noted: HL-60, 48 h, read-out: GI. Put shortly:
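Run at NCI under its standard single-dose protocol against a leukemia cell panel. Cells were exposed to 10 µM; growth was read by sulforhodamine B staining of cellular protein and expressed as % growth inhibition versus untreated control. Values above 100% mean the cell population fell below the starting count (cytocidal). Each value is the average of duplicates.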

For assay [2], the system named is K562. Put plainly: Growth inhibition of human K562 cells at 10 uM after 48 hrs by SRB assay relative to control. To be noted: K562, 48 h, read-out: GI. Put shortly: (§1)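 Screened at the National Cancer Institute by the standard NCI protocol using the sulforhodamine B assay, which measures cellular protein. Single dose of 10 µM. Result is percent growth inhibition; values above 100% mean cell number fell below the initial population. Values are the average of duplicates.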
In general terms: The SRB assay estimates cell density from bound dye.

The subject of assay [3] is NCI-H226. As to the kind of experiment: Growth inhibition of human NCI-H226 cells at 10 uM after 48 hrs by SRB assay relative to control. To be noted: NCI-H226, 48 h, read-out: GI. Put shortly: as §1
The subject of assay [4] is HCC 2998. As to the kind of experiment: Growth inhibition of human HCC2998 cells at 10 uM after 48 hrs by SRB assay relative to control. To be noted: HCC 2998, 48 h, read-out: GI. Put shortly: as §1
Assay [5] relates to HCT-116. As to the kind of experiment: Growth inhibition of human HCT116 cells at 10 uM after 48 hrs by SRB assay relative to control. To be noted: HCT-116, 48 h, read-out: GI. Put shortly: as §1
The test system of assay [6] is SF-268. As to the kind of experiment: Growth inhibition of human SF268 cells at 10 uM after 48 hrs by SRB assay relative to control. The settings on record: SF-268, 48 h, read-out: GI. In outline: as §1
The subject of assay [7] is SNB-19. Put plainly: Growth inhibition of human SNB19 cells at 10 uM after 48 hrs by SRB assay relative to control. The settings on record: SNB-19, 48 h, read-out: GI. In outline: (§2)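 NCI screen against its human cancer cell line panel by the standard NCI protocol, SRB protein stain. Single dose of 10 μM. Percent growth inhibition versus control; values above 100% mean the cell population fell below the starting number. Each value is the mean of duplicates.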

For assay [8], the system named is MDA-MB-435. As to the kind of experiment: Growth inhibition of human MDA-MB-435 cells at 10 uM after 48 hrs by SRB assay relative to control. The settings on record: MDA-MB-435, 48 h, read-out: GI. Put shortly: as §1
Assay [9] has as its system SK-MEL-5. Put plainly: Growth inhibition of human SK-MEL-5 cells at 10 uM after 48 hrs by SRB assay relative to control. The settings on record: SK-MEL-5, 48 h, read-out: GI. Put shortly:
as §1

Assay [10] has as its system UACC-62. As to the kind of experiment: Growth inhibition of human UACC62 cells at 10 uM after 48 hrs by SRB assay relative to control. The settings on record: UACC-62, 48 h, read-out: GI. In outline: as §2
The subject of assay [11] is OVCAR-3. Put plainly: Growth inhibition of human OVCAR3 cells at 10 uM after 48 hrs by SRB assay relative to control. The settings on record: OVCAR-3, 48 h, read-out: GI. Put shortly: as §1
The test system of assay [12] is OVCAR-5. As to the kind of experiment: Growth inhibition of human OVCAR5 cells at 10 uM after 48 hrs by SRB assay relative to control. The settings on record: OVCAR-5, 48 h, read-out: GI. Put shortly:
as §1

Assay [13] has as its system OVCAR-8. Put plainly: Growth inhibition of human OVCAR8 cells at 10 uM after 48 hrs by SRB assay relative to control. The settings on record: OVCAR-8, 48 h, read-out: GI. In outline: as §1
Assay [14] deals with NCI/ADR-RES. Put plainly: Growth inhibition of human NCI/ADR-RES cells at 10 uM after 48 hrs by SRB assay relative to control. To be noted: read-out: GI. Put shortly:
as §1

Assay [15] has as its system RXF 393. As to the kind of experiment: Growth inhibition of human RXF393 cells at 10 uM after 48 hrs by SRB assay relative to control. To be noted: RXF 393, 48 h, read-out: GI. Put shortly: as §1
The subject of assay [16] is PC-3. As to the kind of experiment: Growth inhibition of human PC3 cells at 10 uM after 48 hrs by SRB assay relative to control. To be noted: PC-3, 48 h, read-out: GI. In outline: as §1
Assay [17] relates to DU-145. Put plainly: Growth inhibition of human DU145 cells at 10 uM after 48 hrs by SRB assay relative to control. The settings on record: DU-145, 48 h, read-out: GI. In outline: as §1
In assay [18] the test system is BT-549. As to the kind of experiment: Growth inhibition of human BT549 cells at 10 uM after 48 hrs by SRB assay relative to control. The settings on record: BT-549, 48 h, read-out: GI. Put shortly:
as §1

Turning to `COc1cccc(C(=O)Nc2cccc(-c3cc(=O)c4c(O)c(OC)c(OC)cc4o3)c2)c1`, the inhibition of growth at 10 µM in [1] came to 19.5%; in assay [2], 69.2%; in assay [3] it was 36.3%; in assay [4], 11.8%; in assay [5], 44.5%; in assay [6], 29.8%. Also, the inhibition of growth at 10 µM was found to be 16.6% in assay [7]; 33.6% in assay [8]; 48.9% in assay [9]; 39.1% in assay [10]; 34.1% in assay [11]; 9.51% in assay [12]. Besides, the inhibition of growth at 10 µM was 50.7% in [13]; 43.7% in assay [14]; 1.37% in assay [15]; 59.6% in assay [16]; 36.7% in [17]; 34.2% in assay [18].
For the molecule `COc1cc2oc(-c3cccc(C(=O)Nc4ccc5c(c4)OCO5)c3)cc(=O)c2c(OC)c1OC`, the inhibition of growth at 10 µM in assay [1] is 30.3%; in assay [2] it was 25.8%; in assay [3], 21.2%; in assay [4], 2.03%; in assay [5], 27.3%; in assay [6], 12.5%. The inhibition of growth at 10 µM worked out at 5.13% in assay [7]; 4.94% in assay [8]; 47.2% in assay [9]; 19.1% in [10]; 12.7% in assay [11]; 16.4% in assay [12]. Besides, the inhibition of growth at 10 µM came to 45.9% in [13]; 35.1% in assay [14]; 29% in [15]; 26.5% in assay [16]; 18.7% in assay [17]; 42.4% in assay [18].
In the case of `COc1cc2oc(-c3cccc(NC(=O)c4ccc5c(c4)OCO5)c3)cc(=O)c2c(O)c1OC`, the inhibition of growth at 10 µM came to 14% in assay [1]; 15% in [2]; 55.4% in [3]; 9.76% in [4]; 21% in assay [5]; 32.5% in assay [6]. Also, the inhibition of growth at 10 µM was 33.8% in assay [7]; 5.39% in assay [8]; 25.9% in [9]; 41.4% in assay [10]; -4.7% in assay [11]; 13.7% in [12]. Also, the inhibition of growth at 10 µM is 37.8% in [13]; 14.8% in assay [14]; 32.6% in assay [15]; 22.6% in assay [16]; 2.12% in assay [17]; 24.5% in [18].
`COc1cccc(C(=O)Nc2cccc(-c3cc(=O)c4c(OC)c(OC)c(OC)cc4o3)c2)c1`: the inhibition of growth at 10 µM in assay [1] was 14.8%; in assay [2], 62%; in assay [3], 28%; in assay [4] it was 19.5%; in [5], 46.4%; in [6] it was 42.6%. The inhibition of growth at 10 µM in [7] was 29.6%; in assay [8] it was 23.4%; in assay [9] it was 39.4%; in assay [10], 41.1%; in assay [11] it was 24.6%; in assay [12] it was 10.4%. For the same molecule, the inhibition of growth at 10 µM was 47.7% in assay [13]; 34.5% in [14]; 28.9% in [15]; 48.8% in [16]; 32.6% in [17]; 42.5% in [18].
Regarding `COc1cccc(NC(=O)c2cccc(-c3cc(=O)c4c(O)c(OC)c(OC)cc4o3)c2)c1`, the inhibition of growth at 10 µM in assay [1] is 17.5%; in assay [2] it was 16.9%; in [3] it was 41.5%; in assay [4] it was -3.54%; in [5], 30.7%; in assay [6], 22.9%. In addition, the inhibition of growth at 10 µM in assay [7] turned out to be 16.4%; in [8], 22.6%; in assay [9] it was 26.8%; in assay [10], 44.4%; in [11], 10.6%; in [12], 8.5%. For the same molecule, the inhibition of growth at 10 µM in [13] is 62.5%; in assay [14], 25.8%; in [15], 25.8%; in assay [16], 39.3%; in assay [17] it was 19.4%; in assay [18], 30.5%.
As to `COc1ccccc1NC(=O)c1cccc(-c2cc(=O)c3c(O)c(OC)c(OC)cc3o2)c1`, the inhibition of growth at 10 µM in assay [1] is 9.41%; in assay [2], 22.1%; in [3] it was 23.9%; in assay [4] it was -2.45%; in assay [5], 14.5%; in assay [6] it was 12.9%. In addition, the inhibition of growth at 10 µM in [7] was 6.18%; in assay [8], 2.77%; in [9], 3.77%; in assay [10], 26.5%; in assay [11], -0.89%; in assay [12] it was 8.1%. Further, the inhibition of growth at 10 µM was 35.2% in [13]; 19.8% in [14]; 21.8% in assay [15]; 25.1% in assay [16]; 5.49% in assay [17]; 10.8% in assay [18].
For the molecule `COc1ccc(NC(=O)c2cccc(-c3cc(=O)c4c(OC)c(OC)c(OC)cc4o3)c2)cc1`, the inhibition of growth at 10 µM came out at 21.2% in assay [1]; 50.4% in assay [2]; 18.5% in assay [3]; 26.3% in [4]; 36.6% in assay [5]; 27.9% in [6]. Moreover, the inhibition of growth at 10 µM in [7] was found to be 8.54%; in assay [8], 23.8%; in assay [9], 59.1%; in assay [10], 35.2%; in assay [11], 54.3%; in assay [12], 16.8%. The inhibition of growth at 10 µM was determined as 46.1% in assay [13]; 47.2% in assay [14]; 59.9% in assay [15]; 38.8% in [16]; 26.3% in [17]; 53.1% in assay [18].
Regarding `COc1cccc(NC(=O)c2cccc(-c3cc(=O)c4c(OC)c(OC)c(OC)cc4o3)c2)c1`, the inhibition of growth at 10 µM in [1] amounted to 31.3%; in [2] it was 59.7%; in [3], 36.7%; in [4], 12.2%; in assay [5], 39.3%; in assay [6], 36.9%. The inhibition of growth at 10 µM in [7] turned out to be 17.5%; in assay [8] it was 18.8%; in assay [9] it was 36.1%; in [10] it was 37.9%; in assay [11] it was 33.4%; in assay [12] it was 9.93%. Moreover, the inhibition of growth at 10 µM was found to be 53% in assay [13]; 35.2% in assay [14]; 52.1% in assay [15]; 42.9% in assay [16]; 28.2% in assay [17]; 45.8% in [18].

The values above are taken from ChEMBL document CHEMBL4325889, “Natural products hybrids: 3,5,4'-Trimethoxystilbene-5,6,7-trimethoxyflavone chimeric analogs as potential cytotoxic agents against diverse human cancer cells” (Eur J Med Chem, 2019).
